Active and inactive are the calls of the source. The rule behind the calls is not given here.
Assays:
MDA-MB-231 [1] = experiment: Antiproliferative activity against human MDA-MB-231 cells measured after 48 hrs by MTT assay; format: functional, cell-based; conditions: MDA-MB-231, 48 h
Outline: (§1)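 Cells kept in 10% FBS medium with penicillin/streptomycin/L-glutamine at 37 °C, 5% CO2 (MDA-MB-231 in DMEM, K562 in RPMI 1640). Viability read by MTT reduction to formazan after 48 h of exposure. IC50 obtained by nonlinear regression against vehicle control, given as mean ±SD of three independent experiments (n = 2 where footnoted).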

K562 [2] = experiment: Antiproliferative activity against human K562 cells measured after 48 hrs by MTT assay; format: functional, cell-based; conditions: K562, 48 h; outline: as §1
MDA-MB-231 [3] = experiment: Induction of apoptosis in human MDA-MB-231 cells assessed as viable cells at 10 umol/L measured after 2 hrs by annexin-V-FITC/7-AAD staining based flow cytometric analysis (reference value: 97 to 98%); format: functional; conditions: MDA-MB-231, 2 h, read-out: Activity
MDA-MB-231 [4] = experiment: Induction of apoptosis in human MDA-MB-231 cells assessed as viable cells at 10 umol/L measured after 4 hrs by annexin-V-FITC/7-AAD staining based flow cytometric analysis (reference value: 97 to 98%); format: functional; conditions: MDA-MB-231, 4 h, read-out: Activity
MDA-MB-231 [5] = experiment: Induction of apoptosis in human MDA-MB-231 cells assessed as viable cells at 10 umol/L measured after 6 hrs by annexin-V-FITC/7-AAD staining based flow cytometric analysis (reference value: 97 to 98%); format: functional; conditions: MDA-MB-231, 6 h, read-out: Activity
MDA-MB-231 [6] = experiment: Induction of apoptosis in human MDA-MB-231 cells assessed as viable cells at 10 umol/L measured after 8 hrs by annexin-V-FITC/7-AAD staining based flow cytometric analysis (reference value: 97 to 98%); format: functional; conditions: MDA-MB-231, 8 h, read-out: Activity
MDA-MB-231 [7] = experiment: Induction of apoptosis in human MDA-MB-231 cells assessed as viable cells at 10 umol/L measured after 24 hrs by annexin-V-FITC/7-AAD staining based flow cytometric analysis (reference value: 97 to 98%); format: functional; conditions: MDA-MB-231, 24 h, read-out: Activity
MDA-MB-231 [8] = experiment: Induction of apoptosis in human MDA-MB-231 cells assessed as late apoptotic cells at 10 umol/L measured after 8 hrs by annexin-V-FITC/7-AAD staining based flow cytometric analysis relative to control; format: functional
MDA-MB-231 [9] = experiment: Induction of apoptosis in human MDA-MB-231 cells assessed as late apoptotic cells at 10 umol/L measured after 24 hrs by annexin-V-FITC/7-AAD staining based flow cytometric analysis relative to control; format: functional
MDA-MB-231 [10] = experiment: Induction of apoptosis in human MDA-MB-231 cells assessed as late apoptotic cells at 10 umol/L measured after 4 hrs by annexin-V-FITC/7-AAD staining based flow cytometric analysis relative to control; format: functional
MDA-MB-231 [11] = experiment: Induction of apoptosis in human MDA-MB-231 cells assessed as increase in early apoptotic cells at 10 umol/L measured after 4 to 24 hrs by annexin-V-FITC/7-AAD staining based flow cytometric analysis; format: functional, cell-based
MDA-MB-231 [12] = experiment: Cell cycle arrest in human MDA-MB-231 cells assessed as accumulation at sub-G0 phase at 1 uM measured after 24 hrs by propidium iodide staining based flow cytometry (reference value: 3%); format: functional
MDA-MB-231 [13] = experiment: Cell cycle arrest in human MDA-MB-231 cells assessed as accumulation at G1 phase at 1 uM measured after 24 hrs by propidium iodide staining based flow cytometry (reference value: 62%); format: functional
MDA-MB-231 [14] = experiment: Cell cycle arrest in human MDA-MB-231 cells assessed as accumulation at S phase at 1 uM measured after 24 hrs by propidium iodide staining based flow cytometry (reference value: 12%); format: functional
MDA-MB-231 [15] = experiment: Cell cycle arrest in human MDA-MB-231 cells assessed as accumulation at G2 phase at 1 uM measured after 24 hrs by propidium iodide staining based flow cytometry (reference value: 23%); format: functional
MDA-MB-231 [16] = experiment: Cell cycle arrest in human MDA-MB-231 cells assessed as accumulation at sub-G0 phase at 3 uM measured after 24 hrs by propidium iodide staining based flow cytometry (reference value: 3%); format: functional
MDA-MB-231 [17] = experiment: Cell cycle arrest in human MDA-MB-231 cells assessed as accumulation at G1 phase at 3 uM measured after 24 hrs by propidium iodide staining based flow cytometry (reference value: 62%); format: functional
MDA-MB-231 [18] = experiment: Cell cycle arrest in human MDA-MB-231 cells assessed as accumulation at S phase at 3 uM measured after 24 hrs by propidium iodide staining based flow cytometry (reference value: 12%); format: functional
MDA-MB-231 [19] = experiment: Cell cycle arrest in human MDA-MB-231 cells assessed as accumulation at G2 phase at 3 uM measured after 24 hrs by propidium iodide staining based flow cytometry (reference value: 23%); format: functional
MDA-MB-231 [20] = experiment: Cell cycle arrest in human MDA-MB-231 cells assessed as accumulation at sub-G0 phase at 10 uM measured after 24 hrs by propidium iodide staining based flow cytometry (reference value: 3%); format: functional
MDA-MB-231 [21] = experiment: Cell cycle arrest in human MDA-MB-231 cells assessed as accumulation at G1 phase at 10 uM measured after 24 hrs by propidium iodide staining based flow cytometry (reference value: 62%); format: functional
MDA-MB-231 [22] = experiment: Cell cycle arrest in human MDA-MB-231 cells assessed as accumulation at S phase at 10 uM measured after 24 hrs by propidium iodide staining based flow cytometry (reference value: 12%); format: functional
MDA-MB-231 [23] = experiment: Cell cycle arrest in human MDA-MB-231 cells assessed as accumulation at G2 phase at 10 uM measured after 24 hrs by propidium iodide staining based flow cytometry (reference value: 23%); format: functional
MDA-MB-231 [24] = experiment: Cell cycle arrest in human MDA-MB-231 cells assessed as accumulation at sub-G0 phase at 30 uM measured after 24 hrs by propidium iodide staining based flow cytometry (reference value: 3%); format: functional
MDA-MB-231 [25] = experiment: Cell cycle arrest in human MDA-MB-231 cells assessed as accumulation at G1 phase at 30 uM measured after 24 hrs by propidium iodide staining based flow cytometry (reference value: 62%); format: functional
MDA-MB-231 [26] = experiment: Cell cycle arrest in human MDA-MB-231 cells assessed as accumulation at S phase at 30 uM measured after 24 hrs by propidium iodide staining based flow cytometry (reference value: 12%); format: functional
MDA-MB-231 [27] = experiment: Cell cycle arrest in human MDA-MB-231 cells assessed as accumulation at G2 phase at 30 uM measured after 24 hrs by propidium iodide staining based flow cytometry (reference value: 23%); format: functional
K562 [28] = experiment: Induction of superoxide generation in human K562 cells at 5 umol/L measured after 24 hrs in presence of NQO1 inhibitor dicoumarol by DHE staining based flow cytometry; format: functional, cell-based
Outline: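 Cells were treated with compound at 5 μmol/L or DMSO for 24 h, with or without dicoumarol preincubation (5 μmol/L, 30 min), then stained with DHE for 30 min. 2-OH-DHE fluorescence was read by flow cytometry and expressed relative to vehicle control. At least three independent measurements.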

[29] = molecular target: T1, Signal transducer and activator of transcription 3 (Homo sapiens, UniProt P40763); experiment: Inhibition of STAT3 phosphorylation at Y705 in human MDA-MB-231 cells after 4 hrs by HTRF assay; format: cell-based
T1 sequence (P40763 whole entry): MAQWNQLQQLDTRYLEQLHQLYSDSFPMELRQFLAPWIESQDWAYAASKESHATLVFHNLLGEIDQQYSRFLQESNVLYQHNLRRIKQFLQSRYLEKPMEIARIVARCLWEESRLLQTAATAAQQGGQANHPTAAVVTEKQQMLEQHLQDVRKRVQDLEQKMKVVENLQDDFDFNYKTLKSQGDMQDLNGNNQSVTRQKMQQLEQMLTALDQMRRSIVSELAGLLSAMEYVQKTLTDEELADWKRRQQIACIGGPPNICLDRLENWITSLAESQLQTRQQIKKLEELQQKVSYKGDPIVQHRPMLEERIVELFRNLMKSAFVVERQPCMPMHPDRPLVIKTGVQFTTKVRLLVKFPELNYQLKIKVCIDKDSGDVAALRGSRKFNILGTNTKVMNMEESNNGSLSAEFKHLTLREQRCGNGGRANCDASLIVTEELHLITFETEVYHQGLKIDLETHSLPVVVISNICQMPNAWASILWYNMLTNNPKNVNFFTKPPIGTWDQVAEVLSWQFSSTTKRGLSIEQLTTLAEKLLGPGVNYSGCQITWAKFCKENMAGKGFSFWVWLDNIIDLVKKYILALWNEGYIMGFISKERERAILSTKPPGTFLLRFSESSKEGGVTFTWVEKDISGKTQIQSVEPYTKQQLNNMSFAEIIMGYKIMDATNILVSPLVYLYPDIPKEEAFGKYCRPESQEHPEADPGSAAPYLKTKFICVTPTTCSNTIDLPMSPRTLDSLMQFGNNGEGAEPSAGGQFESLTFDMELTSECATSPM
Outline: (§2)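 MDA-MB-231 cells (10^5/well) were left to adhere overnight, serum-starved for 4 h in DMEM, then treated with 0.1–30 μmol/L compound (0.5% final DMSO) for 4 h at 37 °C. Lysates were incubated 24 h at room temperature with Eu-cryptate/d2 antibody pairs for phospho-STAT3 (Y705) or total STAT3. The 665/620 nm HTRF ratio was taken and phospho/total normalized. EC50 was obtained by nonlinear regression.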

MDA-MB-231 [30] = experiment: Effect on total STAT3 level in human MDA-MB-231 cells at 0.1 to 30 umol/L after 4 hrs by HTRF assay; format: cell-based; conditions: mda-mb-231, 4 h; outline: as §2
[31] = molecular target: T1, Signal transducer and activator of transcription 3; experiment: Inhibition of STAT3 phosphorylation at Y705 in human MDA-MB-231 cells assessed as reduction in ratio of phosphorylated STAT3 to total STAT3 level after 4 hrs by HTRF assay; format: cell-based; outline: as §2
[32] = molecular target: T1, Signal transducer and activator of transcription 3; experiment: Binding affinity to STAT3 in human MDA-MB-231 cells at 100 uM measured after 1 hr by DARTS-Western blot analysis; format: cell-based
Outline: (§3)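 A nondenaturing lysate of MDA-MB-231 cells (M-PER with protease and phosphatase inhibitors) was incubated with compound at 100 μmol/L or DMSO for 1 h at room temperature in the dark. TNC buffer pH 8.0 was added, then thermolysin (1:3000 of protein) for 30 min at room temperature; undigested controls were kept. Run on SDS-PAGE with 10 μg protein per lane, then Western blot with anti-STAT3.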

[33] = molecular target: T1, Signal transducer and activator of transcription 3; experiment: Binding affinity to STAT3 in human MDA-MB-231 cells at 100 uM treated for 1 hr followed by thermolysin addition measured after 30 mins by DARTS-Western blot analysis; format: cell-based; outline: as §3
MDA-MB-231 [34] = experiment: Induction of apoptosis in human MDA-MB-231 cells assessed as late apoptotic cells at 10 umol/L measured after 4 hrs by annexin-V-FITC/7-AAD staining based flow cytometric analysis relative to control

Work on `CC(=O)c1cc2c(o1)-c1ccccc1C(=O)C2=O` yielded an IC50 (MDA-MB-231 [1]) of 740 nM, an IC50 (K562 [2]) of 1100 nM and a viability at 10 µM (MDA-MB-231 [3]) of 93%. The viability at 10 µM (MDA-MB-231 [4]) was 82%, the viability at 10 µM (MDA-MB-231 [5]) was 83% and the viability at 10 µM (MDA-MB-231 [6]) was 67%. For the same molecule, the viability at 10 µM (MDA-MB-231 [7]) was 9%, the Activity (MDA-MB-231 [8]) was 31% and the Activity (MDA-MB-231 [9]) was 89%. For the same molecule, the Activity (MDA-MB-231 [10]) was 14%, the Activity (MDA-MB-231 [11]) was “inactive” and the Activity (MDA-MB-231 [12]) was 3%. For the same molecule, the Activity (MDA-MB-231 [13]) was 60%, the Activity (MDA-MB-231 [14]) was 14% and the Activity (MDA-MB-231 [15]) was 23%. The Activity (MDA-MB-231 [16]) was 5%, the Activity (MDA-MB-231 [17]) was 59% and the Activity (MDA-MB-231 [18]) was 13%. For the same molecule, the Activity (MDA-MB-231 [19]) was 23%, the Activity (MDA-MB-231 [20]) was “inactive” and the Activity (MDA-MB-231 [21]) was 63%. It also gave an Activity (MDA-MB-231 [22]) of 15%, an Activity (MDA-MB-231 [23]) of 20% and an Activity (MDA-MB-231 [24]) of 5%. It also gave an Activity (MDA-MB-231 [25]) of 60%, an Activity (MDA-MB-231 [26]) of 15% and an Activity (MDA-MB-231 [27]) of 20%. The Activity (K562 [28]) was “inactive”, the EC50 [29] was 870 nM and the Activity (MDA-MB-231 [30]) was “Non-Toxic”. The EC50 [31] was 800 nM, the Activity [32] was “inactive” and the Activity [33] was “Active”. The Activity (MDA-MB-231 [34]) was 14%.

Source: ChEMBL document CHEMBL4145650, “Napabucasin and Related Heterocycle-Fused Naphthoquinones as STAT3 Inhibitors with Antiproliferative Activity against Cancer Cells” (J Nat Prod, 2018)
